High-throughput results (PubChem)
KCNK3 inh: human KCNK3 channel inhibition, primary screen; 340,000 compounds, 0.84% hits; B-score at 10 µM; CHO-KCNK3 thallium flux, FluxOR fluorescence; stronger effect = lower value; AID 602410; O14649;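 active = B-score under library mean minus 4 SD, starting fluorescence ratio at most library mean plus 5 SD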;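 note: more negative B-score means stronger inhibition of thallium flux through KCNK3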
hERG protect: shields human hERG channel from block by proarrhythmic agents; CHO-hERG, FluxOR thallium flux, dofetilide IC70 present; 310,000 compounds, 0.51% hits; AID 1511; activation (rescue from dofetilide block), less the hit threshold, % at 10 µM; Q12809;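 active = activation above the mean of controls blocked by dofetilide plus 5 SD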;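 note: thallium influx through hERG after potassium depolarization seen as dye fluorescence rise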
KCNQ1 block: human KCNQ1 channel inhibition. 310,000 compounds, 1.3% hits. CHO-K1 KCNQ1, FluxOR thallium flux fluorescence; stronger effect = higher value. B-score at 10 µM;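 active = compounds whose thallium flux B-score, printed positive for inhibition, exceeds three library SD while starting fluorescence stays within three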;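 note: channel opened by potassium depolarization with thallium stimulus after 20 min compound exposure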
Target sequence (P51787 whole entry, looked up): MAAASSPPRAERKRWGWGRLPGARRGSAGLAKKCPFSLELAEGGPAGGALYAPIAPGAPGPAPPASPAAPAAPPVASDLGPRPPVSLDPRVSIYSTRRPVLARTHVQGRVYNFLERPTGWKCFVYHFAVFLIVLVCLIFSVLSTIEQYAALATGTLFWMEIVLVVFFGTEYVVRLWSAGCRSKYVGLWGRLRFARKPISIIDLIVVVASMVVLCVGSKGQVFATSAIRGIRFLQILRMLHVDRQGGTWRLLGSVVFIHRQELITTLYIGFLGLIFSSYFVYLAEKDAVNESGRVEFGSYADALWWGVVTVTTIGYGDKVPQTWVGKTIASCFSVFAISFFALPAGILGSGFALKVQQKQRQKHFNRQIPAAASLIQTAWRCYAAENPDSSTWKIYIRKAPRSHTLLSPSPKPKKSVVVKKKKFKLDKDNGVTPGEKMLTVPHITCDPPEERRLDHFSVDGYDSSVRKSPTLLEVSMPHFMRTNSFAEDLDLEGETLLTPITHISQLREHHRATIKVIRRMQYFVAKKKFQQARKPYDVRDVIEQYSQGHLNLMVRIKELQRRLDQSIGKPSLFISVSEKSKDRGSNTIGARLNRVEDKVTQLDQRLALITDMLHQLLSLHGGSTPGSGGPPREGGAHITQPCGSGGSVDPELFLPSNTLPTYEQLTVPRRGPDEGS
KCNQ1 pot: potentiators or activators of human KCNQ1 potassium channel; CHO-K1 KCNQ1, thallium flux FluxOR fluorescence; stronger effect = higher value; B-score at 10 µM; 310,000 compounds, 0.35% hits; AID 2648;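 active = fluorescence ratio B-score, a plate-corrected score, at least three library SD, with initial intensity B-score within 5 SD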
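System: Stable KCNQ1 CHO-K1 line | Incubation: 90 min dye loading and 20 min compound exposure, both at room temperature | Measure: Ratio B score | Medium: Assay buffer for compound exposure, DMSO matched across wells | Compound dosing: Single-concentration screen | Probe or stimulus: K+/Tl+ depolarizing stimulus | Measured by: Kinetic FluxOR fluorescence, 10 s baseline plus 110 s post-stimulus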
KCNK9 block: inhibitors of human KCNK9 two-pore domain potassium channel; Q9NPC2; HEK293 KCNK9, FluxOR thallium flux fluorescence; stronger effect = lower value; B-score at 10 µM; 310,000 compounds, 1.2% hits; AID 488922;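 active = ratio B-score over 3 SD below the library mean, with starting fluorescence within 5 SD of its mean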;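 note: negative B-score means less thallium flux so channel inhibition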
Starred values were filed as active, the others as inactive. Sampled rows, rich in hits. Any-hit rate of the full collection: about 3.1%.

Screening Cc1nn(-c2ccc(Cl)cc2)c2sc(C(=O)c3c(N)n(C)c(=O)n(C)c3=O)cc12 returned KCNK3 inh inactive, hERG protect 24*, KCNQ1 block inactive, KCNQ1 pot inactive and KCNK9 block inactive.
`O=C(COC(=O)c1ccccc1)NCc1ccco1` gave KCNK3 inh inactive, hERG protect -3, KCNQ1 block inactive, KCNQ1 pot inactive and KCNK9 block inactive.
`Cc1ccc(NC(=O)C2CCC(CNC(=O)[C@@H]3Cc4ccccc4CN3)CC2)c(C)c1` (some centres not stated) gave KCNK3 inh inactive, hERG protect -10, KCNQ1 block inactive, KCNQ1 pot inactive and KCNK9 block inactive.
`CCC(C)(C)NC(=O)C(c1cccs1)N(C(=O)c1ccn[nH]1)c1ccccc1` (configuration not stated) gave KCNK3 inh inactive, hERG protect -9, KCNQ1 block inactive, KCNQ1 pot inactive and KCNK9 block inactive.
`Cn1c(=O)c2c(nc(OC3CCCC3)n2C)n(C)c1=O` gave KCNK3 inh inactive.
Screening CCCn1c(NC(=O)c2cccc(S(=O)(=O)N3CCCC3)c2)nc2ccccc21 returned KCNK3 inh inactive, hERG protect -18, KCNQ1 block inactive, KCNQ1 pot inactive and KCNK9 block inactive.
CN(CCc1ccccn1)C(=O)CC1C(=O)NCCN1Cc1cccc(F)c1 (configuration not stated) was read as KCNK3 inh inactive, hERG protect -10, KCNQ1 block inactive, KCNQ1 pot inactive and KCNK9 block inactive.
Screening Cc1ccc(NC(=O)C2Cc3ccccc3CN2C(=O)c2ccccc2)cc1Cl (configuration not stated) returned KCNK3 inh inactive, hERG protect -7, KCNQ1 block inactive, KCNQ1 pot inactive and KCNK9 block inactive.
COc1cnc(-c2ccccn2)nc1N(C)c1ccccc1 was read as KCNK3 inh inactive, hERG protect -6, KCNQ1 block inactive, KCNQ1 pot inactive and KCNK9 block inactive.
COc1ccc([C@@H]2C[C@H](c3ccccc3)Oc3cc(OC)c(OC)c(OC)c32)cc1 was read as KCNK3 inh inactive, hERG protect -16, KCNQ1 block inactive, KCNQ1 pot inactive and KCNK9 block -6.8*.
COC(=O)c1ccc(Oc2cc(C)nc(NCc3ccccc3)n2)cc1 was read as KCNK3 inh inactive, hERG protect -4, KCNQ1 block inactive, KCNQ1 pot inactive and KCNK9 block inactive.
`S=C(Nc1ccccc1)Nc1cc(Cl)ccc1Oc1ccccc1` gave KCNK3 inh inactive, hERG protect -7, KCNQ1 block 9*, KCNQ1 pot inactive and KCNK9 block inactive.
Screening N/C(=N\OC(=O)c1ccccc1Br)c1cccc([N+](=O)[O-])c1 returned KCNK3 inh inactive, hERG protect -7, KCNQ1 block inactive, KCNQ1 pot inactive and KCNK9 block -7.1*.
For COc1ccc(C(=O)NC2CC2)cc1OC1CCN(Cc2ccc(F)cc2F)CC1 the results were KCNK3 inh inactive, hERG protect -6, KCNQ1 block inactive, KCNQ1 pot inactive and KCNK9 block inactive.
For CN(Cc1ccc(OC(F)F)cc1)C(=O)c1cccc(S(=O)(=O)N2CCN(c3ccccc3)CC2)c1 the results were KCNK3 inh inactive.
CCN1C(=O)c2cccc3c(NC(=O)c4ccc5c(c4)OCCO5)ccc1c23 was read as KCNK3 inh -10*, hERG protect -7, KCNQ1 block inactive, KCNQ1 pot inactive and KCNK9 block inactive.
CCc1nc(Nc2ccc3c(c2)OCCO3)c2oc3ccccc3c2n1 was read as KCNK3 inh inactive, hERG protect -26, KCNQ1 block inactive, KCNQ1 pot inactive and KCNK9 block -7.6*.
Screening Cc1ccc(NC(=O)N(Cc2cccnc2)Cc2ccco2)cc1C returned KCNK3 inh inactive, hERG protect -16, KCNQ1 block inactive, KCNQ1 pot inactive and KCNK9 block inactive.
`COc1ccc(CN2CCNC(=O)C2CC(=O)N(C)Cc2ccon2)c(OC)c1` (configuration not stated) gave KCNK3 inh inactive, hERG protect -7, KCNQ1 block 6*, KCNQ1 pot inactive and KCNK9 block inactive.
Screening CCNC(=S)N/N=C1\C(=O)c2cccc3cccc1c23 returned KCNK3 inh inactive, hERG protect 7.9*, KCNQ1 block inactive, KCNQ1 pot 9* and KCNK9 block inactive.
